ChEMBL document CHEMBL1131215, “Anhydrolide macrolides. 1. Synthesis and antibacterial activity of 2,3-anhydro-6-O-methyl 11,12-carbamate erythromycin A analogues” (1998)
≈ marks a conversion by molar mass, not a printed value.

Experiments:
Assay type in all cases: functional
[1] = tested on: Staphylococcus aureus; assay: In vivo antibacterial activity in mice infected with Staphylococcus aureus NCTC-10649M.
[2] = tested on: Streptococcus pneumoniae; assay: In vitro antibacterial activity against ATCC 6303 strain of Streptococcus pneumoniae
How it was run: (§1)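 MIC determined by standard agar dilution; values in μg/mL.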

[3] = tested on: Streptococcus pneumoniae; assay: In vivo antibacterial activity in mice infected with Streptococcus pneumoniae ATCC 6303
[4] = tested on: Streptococcus pyogenes; assay: In vitro antibacterial activity against 930 strain of Streptococcus pyogenes; how it was run: as §1
[5] = tested on: Mus musculus; assay: Effective dose when administered orally in mice infected with Streptococcus pneumoniae ATCC 6303; conditions: po
How it was run: (§2)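 Mice infected intraperitoneally with 1000 × LD₅₀ (S. aureus) or […] × LD₅₀ (S. pneumoniae). Compound given orally (po) or subcutaneously (sc) at 1 and 5 h post-infection. ED₅₀ expressed in mg/kg/day with 95% confidence interval.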

[6] = tested on: Mus musculus; assay: Effective dose when administered subcutaneously in mice infected with Staphylococcus aureus NCTC-10649M.; conditions: sc; how it was run: as §2
[7] = tested on: Mus musculus; assay: Effective dose when administered subcutaneously in mice infected with Streptococcus pneumoniae ATCC 6303; conditions: sc; how it was run: as §2
[8] = tested on: Staphylococcus aureus; assay: In vitro antibacterial activity against 6538P strain of Staphylococcus aureus; how it was run: as §1
[9] = tested on: Streptococcus pneumoniae; assay: In vitro antibacterial activity against 5979 strain of Streptococcus pneumoniae; how it was run: as §1
[10] = tested on: Haemophilus influenzae; assay: In vitro antibacterial activity against DILL strain of Haemophilus influenzae.; how it was run: as §1
[11] = tested on: Streptococcus pyogenes; assay: In vitro antibacterial activity against PIU 2548 strain of Streptococcus pyogenes; how it was run: as §1
[12] = In vitro antibacterial activity against A-5278 strain of Staphylococcus aureus; conditions: Staphylococcus aureus; how it was run: as §1
[13] = tested on: Staphylococcus aureus; assay: In vitro antibacterial activity against A5177 strain of Staphylococcus aureus; how it was run: as §1
[14] = tested on: Streptococcus pneumoniae; assay: In vitro antibacterial activity against 5649 strain of Streptococcus pneumoniae; how it was run: as §1
[15] = tested on: Mus musculus; assay: Effective dose when administered orally in mice infected with Staphylococcus aureus NCTC-10649M.; conditions: po; how it was run: as §2
[16] = tested on: Streptococcus pneumoniae; assay: In vitro antibacterial activity against Streptococcus pneumoniae 5979; how it was run: as §1
[17] = Streptococcus pneumoniae, ATCC 6303

| Structure (SMILES) | MIC [1] [µg/mL] | MIC [2, 17] [µg/mL] | MIC [3] [µg/mL] | MIC ([4]; Streptococcus pyogenes) [µg/mL] | ED50 [5] [mg/kg/day] | MIC ([8]; Staphylococcus aureus) [µg/mL] | MIC [9] [µg/mL] | MIC [10] [µg/mL] | MIC ([11]; Streptococcus pyogenes) [µg/mL] | MIC [12] [µg/mL] | MIC ([13]; Staphylococcus aureus) [µg/mL] | MIC ([14]; Streptococcus pneumoniae) [µg/mL] | ED50 [15] [mg/kg/day] | MIC [8] [µg/mL] | other results |
| --- | --- | --- | --- | --- | --- | --- | --- | --- | --- | --- | --- | --- | --- | --- | --- |
| CC[C@H]1OC(=O)/C(C)=C/[C@H](C)[C@@H](O[C@@H]2O[C@H](C)C[C@H](N(C)C)[C@H]2O)[C@@](C)(OC)C[C@@H](C)C(=O)[C@H](C)[C@H]2N(CCc3ccc(Cl)c(Cl)c3)C(=O)O[C@]12C | 0.39 (≈ 0.507 µM) | 0.12 (≈ 0.156 µM) | 0.12 (≈ 0.156 µM) | 6.2 (≈ 8.05 µM) | > 40 | 0.39 (≈ 0.507 µM) | 8 (≈ 10.4 µM) | 32 (≈ 41.6 µM) | 0.2 (≈ 0.26 µM) | 12.5 (≈ 16.2 µM) | 0.39 (≈ 0.507 µM) | 2 (≈ 2.6 µM) | > 100 |  | ED50 [6]: > 40 mg/kg/day; ED50 [7]: > 16 mg/kg/day |
| CC[C@H]1OC(=O)/C(C)=C/[C@H](C)[C@@H](O[C@@H]2O[C@H](C)C[C@H](N(C)C)[C@H]2O)[C@@](C)(OC)C[C@@H](C)C(=O)[C@H](C)[C@H]2N(CCc3ccc(Br)cc3)C(=O)O[C@]12C | 0.39 (≈ 0.5 µM) | 0.125 (≈ 0.16 µM) | 0.125 (≈ 0.16 µM) | 6.2 (≈ 7.95 µM) | > 100 | 0.39 (≈ 0.5 µM) | 16 (≈ 20.5 µM) | 16 (≈ 20.5 µM) | 0.39 (≈ 0.5 µM) | 25 (≈ 32.1 µM) | 0.39 (≈ 0.5 µM) | 1 (≈ 1.28 µM) | > 100 |  |  |
| CC[C@H]1OC(=O)/C(C)=C/[C@H](C)[C@@H](O[C@@H]2O[C@H](C)C[C@H](N(C)C)[C@H]2O)[C@@](C)(OC)C[C@@H](C)C(=O)[C@H](C)[C@H]2N(CCc3ccccc3)C(=O)O[C@]12C |  | 0.03 (≈ 0.0428 µM) |  | 25 (≈ 35.7 µM) |  | 0.39 (≈ 0.556 µM) |  | 32 (≈ 45.7 µM) | 0.01 (≈ 0.0143 µM) | 50 (≈ 71.3 µM) | 0.1 (≈ 0.143 µM) | 1 (≈ 1.43 µM) |  |  | MIC [16]: 64 µg/mL (≈ 91.3 µM) |
| CC[C@H]1OC(=O)/C(C)=C/[C@H](C)[C@@H](O[C@@H]2O[C@H](C)C[C@H](N(C)C)[C@H]2O)[C@@](C)(OC)C[C@@H](C)C(=O)[C@H](C)[C@H]2N(CCc3cccc(OC)c3)C(=O)O[C@]12C | 0.39 (≈ 0.534 µM) | 0.25 (≈ 0.342 µM) | 0.25 (≈ 0.342 µM) | 25 (≈ 34.2 µM) | > 100 | 0.39 (≈ 0.534 µM) | 64 (≈ 87.6 µM) | 16 (≈ 21.9 µM) | 0.39 (≈ 0.534 µM) |  | 0.39 (≈ 0.534 µM) | 2 (≈ 2.74 µM) | > 100 |  |  |
| CC[C@H]1OC(=O)/C(C)=C/[C@H](C)[C@@H](O[C@@H]2O[C@H](C)C[C@H](N(C)C)[C@H]2O)[C@@](C)(OC)C[C@@H](C)C(=O)[C@H](C)[C@H]2NC(=O)O[C@@]21C (stereo in doubt; 6) | 1.56 (≈ 2.61 µM) | 0.25 (≈ 0.419 µM) | 0.25 (≈ 0.419 µM) |  | > 40 |  |  |  |  |  | 0.78 (≈ 1.31 µM) | 0.5 (≈ 0.838 µM) | 35.8 | 1.56 (≈ 2.61 µM) | MIC [11]: 0.2 µg/mL (≈ 0.335 µM) |
| CC[C@H]1OC(=O)/C(C)=C/[C@H](C)[C@@H](O[C@@H]2O[C@H](C)C[C@H](N(C)C)[C@H]2O)[C@@](C)(OC)C[C@@H](C)C(=O)[C@H](C)[C@H]2N(CCCc3ccccc3)C(=O)O[C@]12C (stereo in doubt; 10) |  | 1 (≈ 1.4 µM) |  |  |  |  | 64 (≈ 89.5 µM) |  |  | 50 (≈ 69.9 µM) |  | 2 (≈ 2.8 µM) |  | 3.1 (≈ 4.34 µM) | MIC [4]: 25 µg/mL (≈ 35 µM); MIC [11]: 0.78 µg/mL (≈ 1.09 µM); MIC [13]: 3.1 µg/mL (≈ 4.34 µM) |
| CC[C@H]1OC(=O)/C(C)=C/[C@H](C)[C@@H](O[C@@H]2O[C@H](C)C[C@H](N(C)C)[C@H]2O)[C@@](C)(OC)C[C@@H](C)C(=O)[C@H](C)[C@H]2N(CCc3ccc(Oc4ccccc4)cc3)C(=O)O[C@]12C (stereo in doubt; 14) |  |  |  | 6.2 (≈ 7.82 µM) |  |  | 8 (≈ 10.1 µM) |  | 1.56 (≈ 1.97 µM) | 25 (≈ 31.5 µM) |  |  |  | 3.1 (≈ 3.91 µM) | MIC [2]: 1 µg/mL (≈ 1.26 µM); MIC [13]: 3.1 µg/mL (≈ 3.91 µM); MIC [14]: 2 µg/mL (≈ 2.52 µM) |
| CC[C@H]1OC(=O)[C@H](C)[C@@H](O[C@H]2C[C@@](C)(OC)[C@@H](O)[C@H](C)O2)[C@H](C)[C@@H](O[C@@H]2O[C@H](C)C[C@H](N(C)C)[C@H]2O)[C@](C)(OC)C[C@@H](C)C(=O)[C@H](C)[C@@H](O)[C@]1(C)O [CLARITHROMYCIN] | 0.03 (≈ 0.0401 µM) |  | 0.004 (≈ 0.00535 µM) |  |  |  |  |  |  |  |  |  |  |  |  |
